Measurements collected from several papers.
Target: Activated CDC42 kinase 1 (TNK2, Homo sapiens, UniProt Q07912)

| Structure (SMILES) | assay | conditions | remaining binding [%] |
| --- | --- | --- | --- |
| N[C@@H]1CCN(c2nccc(-c3cnn4ncccc34)n2)C1 | binding | 1 µM | 100 |
| CNC(=O)c1cc(Oc2ccc(NC(=O)Nc3ccc(Cl)c(C(F)(F)F)c3)cc2)ccn1 | cell-free assay, competition with immobilised ligand | 0.1 µM | 100 |
| c1ccc(N2CCN(Cc3nc4ccccc4[nH]3)CC2)nc1 | binding, competition with immobilised ligand | 1 µM | 100 |
| COc1cnc(Nc2cccc(S(N)(=O)=O)c2)nc1N1CCN(c2ccccc2)C(=O)C1 | binding, competition with immobilised ligand | 1 µM | 100 |
| CN(C)c1nccc(-c2cnc3ncccn23)n1 | binding | 1 µM | 99 |
| Cc1cnc(Nc2ccc(C(=O)N3CCC(N4CCCC4)CC3)cc2)nc1-c1cc2ccccc2s1 | binding, competition with immobilised ligand | 1 µM | 10 |
| Cc1cc(C)c(-n2ccn3nc(-c4cccnc4)cc23)cc1NC(=O)c1cc(C#N)cc(S(F)(F)(F)(F)F)c1 | cell-free assay, competition with immobilised ligand | 0.1 µM | 83.6 |
| COC(=O)Nc1nc2cc(C(=O)c3ccccc3)ccc2[nH]1 | cell-free assay, competition with immobilised ligand | 0.1 µM | 100 |
| C[C@H]1CCN(c2nccc(-c3cnn4ncccc34)n2)C1 | binding | 1 µM | 100 |
| C[C@@H](c1ccc(-n2cnc3c(N)ncnc32)cc1)N1CCc2nn(C)c(Cc3ccccc3)c2C1=O | binding, competition with immobilised ligand | 0.1 µM | 82 |
| CN(C)c1nccc(-c2cnn3ncccc23)n1 | binding | 1 µM | 100 |
| C[C@H](c1ccc(F)cc1)N(Cc1cccc(C(=O)O)c1)C(=O)c1cnc2ccccc2c1 | cell-free assay, competition with immobilised ligand | 1 µM | 100 |
| CCN1CCN(Cc2ccc(C(=O)Nc3ccc(C)c(Oc4ccc5c(c4)CC(=O)N5)c3)cc2C(F)(F)F)CC1 | binding, competition with immobilised ligand | 1 µM | 100 |
| Cc1c(-c2ccccc2)oc2c(C(=O)OCCN3CCCCC3)cccc2c1=O | cell-free assay, competition with immobilised ligand | 0.1 µM | 100 |
| Nc1ncc2c(n1)-c1c([nH]c3ccc(C#CC4CC4)cc13)CCCC2 | binding, competition with immobilised ligand | 1 µM | 100 |
| COc1cnc(Nc2cccc(S(N)(=O)=O)c2)nc1N1CCN(c2ccccc2)CC1 | binding, competition with immobilised ligand | 1 µM | 97 |

| Structure (SMILES) | assay | conditions | remaining binding [%] |
| --- | --- | --- | --- |
| Cc1nc(Nc2ncc(C(=O)Nc3c(C)cccc3Cl)s2)cc(N2CCN(CCO)CC2)n1 | cell-free assay, competition with immobilised ligand | 10 µM | 0 |
| Cc1c(NC(=O)c2cc(C(N)=O)nc3cc(F)ccc23)c(C(F)(F)F)nn1Cc1ccc(C#N)cc1 | cell-free assay, competition with immobilised ligand | 1 µM | 71 |
| CS(=O)(=O)CCNCc1ccc(-c2ccc3ncnc(Nc4ccc(OCc5cccc(F)c5)c(Cl)c4)c3c2)o1 | cell-free assay, competition with immobilised ligand | 0.1 µM | 100 |
| O=C(Nc1c[nH]nc1C(=O)NC1CCNCC1)c1cc(F)cc(F)c1 | binding, competition with immobilised ligand | 1 µM | 100 |
| Cc1nc(Cc2cccc(C(F)(F)F)c2)sc1-c1ccc(C(N)=O)nc1 | cell-free assay, competition with immobilised ligand | 1 µM | 100 |
| CN1CC[C@H](c2c(O)cc(O)c3c(=O)cc(-c4ccccc4Cl)oc23)[C@H](O)C1 | cell-free assay, competition with immobilised ligand | 0.1 µM | 100 |
| CCC(=O)N[C@H]1CC[C@@H](C(=O)N(C)c2ccc(-c3nc4ccccc4o3)cc2)C1 | cell-free assay, competition with immobilised ligand | 1 µM | 84 |
| CCN(CC)Cc1cc(Nc2ccnc3cc(Cl)ccc23)ccc1O | cell-free assay, competition with immobilised ligand | 0.1 µM | 89 |
| O=C(c1ccc(Nc2nccc(-c3cc4ccccc4s3)n2)cc1)N1CCC(N2CCCC2)CC1 | binding, competition with immobilised ligand | 1 µM | 62 |
| COc1cc2ncnc(Nc3ccc(F)c(Cl)c3)c2cc1OCCCN1CCOCC1 | cell-free assay, competition with immobilised ligand | 0.1 µM | 100 |
| COc1ncc2cc3ccccc3nc2c1C#N | cell-free assay, competition with immobilised ligand | 5 µM | 95 |
| c1cnn2ncc(-c3ccnc(N4CCC45COC5)n3)c2c1 | binding | 1 µM | 74 |
| C[C@@H]1CN(c2cc(-c3n[nH]c4ccc(OC5(C)CC5)cc34)ncn2)C[C@H](C)O1 | cell-free assay, competition with immobilised ligand | 0.1 µM | 79 |
| O=C(NCCCN1CCOCC1)c1ccc(Nc2ncc(Cl)c(-c3ccc(Cl)s3)n2)cc1 | binding, competition with immobilised ligand | 1 µM | 53 |
| COc1cc(-c2cn(C3CCc4c(F)cccc4N(CC(F)(F)F)C3=O)nn2)ccc1-n1cnc(C)c1 (centres unmarked) | cell-free assay, competition with immobilised ligand | 1 µM | 100 |
| Cc1cnn2ncc(-c3ccnc(N(C)C)n3)c2c1 | binding | 1 µM | 100 |
